Test results from ChEMBL document CHEMBL4138284, “Biomimetic Stereoselective Sulfa-Michael Addition Leads to Platensimycin and Platencin Sulfur Analogues against Methicillin-Resistant Staphylococcus aureus” (J Nat Prod, 2018).
Converted amounts (≈) assume the structure as drawn.

Each molecule was assayed on Staphylococcus aureus (assay: Antibacterial activity against methicillin-resistant Staphylococcus aureus isolate 7 incubated overnight by agar dilution method).
Format: functional
Summary of the method: (§1)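 MIC by agar dilution. Strains were grown overnight in LB broth and diluted, then about 10^4 CFU (2 μL spots) were spotted onto LB agar plates containing test compound at 0.5 to 8 μg mL−1 agar. Plates were incubated overnight at 37 °C and inspected for growth. Clinical MSSA and MRSA isolates came from local hospitals.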
Molecule C[C@]12C[C@]34C[C@@H]1C[C@H](O2)[C@H]3[C@](C)(CCC(=O)Nc1c(O)ccc(C(=O)O)c1O)C(=O)C[C@@H]4SC(=O)c1ccc(Cl)cc1 has an MIC of 1 µg/mL (≈ 1.63 µM).
Work on Cc1ccc(S[C@H]2CC(=O)[C@@](C)(CCC(=O)Nc3c(O)ccc(C(=O)O)c3O)[C@@H]3[C@@H]4C[C@H]5C[C@]23C[C@]5(C)O4)cc1 yielded an MIC of 4 µg/mL (≈ 7.07 µM).

What follows are molecules tested on Staphylococcus aureus (assay: Antibacterial activity against methicillin-resistant Staphylococcus aureus isolate 5 incubated overnight by agar dilution method).
Format: functional
Summary of the method: as §1
With C[C@]12C[C@]34C[C@@H]1C[C@H](O2)[C@H]3[C@](C)(CCC(=O)Nc1c(O)ccc(C(=O)O)c1O)C(=O)C[C@@H]4SC(=O)c1ccc(Cl)cc1 the MIC was 1 µg/mL (≈ 1.63 µM).
With Cc1ccc(S[C@H]2CC(=O)[C@@](C)(CCC(=O)Nc3c(O)ccc(C(=O)O)c3O)[C@@H]3[C@@H]4C[C@H]5C[C@]23C[C@]5(C)O4)cc1 the MIC was 4 µg/mL (≈ 7.07 µM).

Each molecule was assayed on Staphylococcus aureus (assay: Antibacterial activity against methicillin-sensitive Staphylococcus aureus isolate 4 incubated overnight by agar dilution method).
Format: functional
Summary of the method: as §1
Molecule C[C@]12C[C@]34C[C@@H]1C[C@H](O2)[C@H]3[C@](C)(CCC(=O)Nc1c(O)ccc(C(=O)O)c1O)C(=O)C[C@@H]4SC(=O)c1ccc(Cl)cc1 has an MIC of 1 µg/mL (≈ 1.63 µM).
Cc1ccc(S[C@H]2CC(=O)[C@@](C)(CCC(=O)Nc3c(O)ccc(C(=O)O)c3O)[C@@H]3[C@@H]4C[C@H]5C[C@]23C[C@]5(C)O4)cc1 was tested, and the MIC was 2 µg/mL (≈ 3.54 µM).

The molecules below were run on Staphylococcus aureus (assay: Antibacterial activity against methicillin-resistant Staphylococcus aureus isolate 8 incubated overnight by agar dilution method).
Format: functional
Summary of the method: as §1
Molecule C[C@]12C[C@]34C[C@@H]1C[C@H](O2)[C@H]3[C@](C)(CCC(=O)Nc1c(O)ccc(C(=O)O)c1O)C(=O)C[C@@H]4SC(=O)c1ccc(Cl)cc1 has an MIC of 1 µg/mL (≈ 1.63 µM).
Cc1ccc(S[C@H]2CC(=O)[C@@](C)(CCC(=O)Nc3c(O)ccc(C(=O)O)c3O)[C@@H]3[C@@H]4C[C@H]5C[C@]23C[C@]5(C)O4)cc1 was tested, and the MIC was 2 µg/mL (≈ 3.54 µM).

The molecules below were run on Staphylococcus aureus (assay: Antibacterial activity against methicillin-sensitive Staphylococcus aureus isolate 2 incubated overnight by agar dilution method).
Format: functional
Summary of the method: as §1
C[C@]12C[C@]34C[C@@H]1C[C@H](O2)[C@H]3[C@](C)(CCC(=O)Nc1c(O)ccc(C(=O)O)c1O)C(=O)C[C@@H]4SC(=O)c1ccc(Cl)cc1 was tested, and the MIC was 1 µg/mL (≈ 1.63 µM).
Cc1ccc(S[C@H]2CC(=O)[C@@](C)(CCC(=O)Nc3c(O)ccc(C(=O)O)c3O)[C@@H]3[C@@H]4C[C@H]5C[C@]23C[C@]5(C)O4)cc1 showed an MIC of 2 µg/mL (≈ 3.54 µM).

Each molecule was assayed on Staphylococcus aureus (assay: Antibacterial activity against methicillin-resistant Staphylococcus aureus isolate 9 incubated overnight by agar dilution method).
Format: functional
Summary of the method: as §1
C[C@]12C[C@]34C[C@@H]1C[C@H](O2)[C@H]3[C@](C)(CCC(=O)Nc1c(O)ccc(C(=O)O)c1O)C(=O)C[C@@H]4SC(=O)c1ccc(Cl)cc1 gave an MIC of 1 µg/mL (≈ 1.63 µM).
For Cc1ccc(S[C@H]2CC(=O)[C@@](C)(CCC(=O)Nc3c(O)ccc(C(=O)O)c3O)[C@@H]3[C@@H]4C[C@H]5C[C@]23C[C@]5(C)O4)cc1, the MIC was 2 µg/mL (≈ 3.54 µM).

What follows are molecules tested on Staphylococcus aureus (assay: Antibacterial activity against methicillin-resistant Staphylococcus aureus isolate 10 incubated overnight by agar dilution method).
Format: functional
Summary of the method: as §1
For C[C@]12C[C@]34C[C@@H]1C[C@H](O2)[C@H]3[C@](C)(CCC(=O)Nc1c(O)ccc(C(=O)O)c1O)C(=O)C[C@@H]4SC(=O)c1ccc(Cl)cc1, the MIC was 1 µg/mL (≈ 1.63 µM).
Cc1ccc(S[C@H]2CC(=O)[C@@](C)(CCC(=O)Nc3c(O)ccc(C(=O)O)c3O)[C@@H]3[C@@H]4C[C@H]5C[C@]23C[C@]5(C)O4)cc1 gave an MIC of 2 µg/mL (≈ 3.54 µM).

Each molecule was assayed on Staphylococcus aureus (assay: Antibacterial activity against methicillin-sensitive Staphylococcus aureus isolate 1 incubated overnight by agar dilution method).
Format: functional
Summary of the method: as §1
With C[C@]12C[C@]34C[C@@H]1C[C@H](O2)[C@H]3[C@](C)(CCC(=O)Nc1c(O)ccc(C(=O)O)c1O)C(=O)C[C@@H]4SC(=O)c1ccc(Cl)cc1 the MIC was 1 µg/mL (≈ 1.63 µM).
Cc1ccc(S[C@H]2CC(=O)[C@@](C)(CCC(=O)Nc3c(O)ccc(C(=O)O)c3O)[C@@H]3[C@@H]4C[C@H]5C[C@]23C[C@]5(C)O4)cc1 was tested, and the MIC was 2 µg/mL (≈ 3.54 µM).

These molecules were tested on Staphylococcus aureus (assay: Antibacterial activity against Staphylococcus aureus ATCC 29213 incubated overnight by agar dilution method).
Format: functional
Summary of the method: as §1
C[C@]12C[C@]34C[C@@H]1C[C@H](O2)[C@H]3[C@](C)(CCC(=O)Nc1c(O)ccc(C(=O)O)c1O)C(=O)C[C@@H]4SC(=O)c1ccc(Cl)cc1 was tested, and the MIC was 1 µg/mL (≈ 1.63 µM).
Cc1ccc(S[C@H]2CC(=O)[C@@](C)(CCC(=O)Nc3c(O)ccc(C(=O)O)c3O)[C@@H]3[C@@H]4C[C@H]5C[C@]23C[C@]5(C)O4)cc1 gave an MIC of 4 µg/mL (≈ 7.07 µM).

Each molecule was assayed on Staphylococcus aureus (assay: Antibacterial activity against methicillin-sensitive Staphylococcus aureus isolate 3 incubated overnight by agar dilution method).
Format: functional
Summary of the method: as §1
For C[C@]12C[C@]34C[C@@H]1C[C@H](O2)[C@H]3[C@](C)(CCC(=O)Nc1c(O)ccc(C(=O)O)c1O)C(=O)C[C@@H]4SC(=O)c1ccc(Cl)cc1, the MIC was 1 µg/mL (≈ 1.63 µM).
Work on Cc1ccc(S[C@H]2CC(=O)[C@@](C)(CCC(=O)Nc3c(O)ccc(C(=O)O)c3O)[C@@H]3[C@@H]4C[C@H]5C[C@]23C[C@]5(C)O4)cc1 yielded an MIC of 2 µg/mL (≈ 3.54 µM).

What follows are molecules tested on Staphylococcus aureus (assay: Antibacterial activity against methicillin-resistant Staphylococcus aureus isolate 6 incubated overnight by agar dilution method).
Format: functional
Summary of the method: as §1
With C[C@]12C[C@]34C[C@@H]1C[C@H](O2)[C@H]3[C@](C)(CCC(=O)Nc1c(O)ccc(C(=O)O)c1O)C(=O)C[C@@H]4SC(=O)c1ccc(Cl)cc1 the MIC was 1 µg/mL (≈ 1.63 µM).
Molecule Cc1ccc(S[C@H]2CC(=O)[C@@](C)(CCC(=O)Nc3c(O)ccc(C(=O)O)c3O)[C@@H]3[C@@H]4C[C@H]5C[C@]23C[C@]5(C)O4)cc1 has an MIC of 2 µg/mL (≈ 3.54 µM).

What follows are molecules tested on Staphylococcus aureus (assay: Antibacterial activity against methicillin-resistant Staphylococcus aureus isolate 11 incubated overnight by agar dilution method).
Format: functional
Summary of the method: as §1
C[C@]12C[C@]34C[C@@H]1C[C@H](O2)[C@H]3[C@](C)(CCC(=O)Nc1c(O)ccc(C(=O)O)c1O)C(=O)C[C@@H]4SC(=O)c1ccc(Cl)cc1 was tested, and the MIC was 2 µg/mL (≈ 3.26 µM).
Work on Cc1ccc(S[C@H]2CC(=O)[C@@](C)(CCC(=O)Nc3c(O)ccc(C(=O)O)c3O)[C@@H]3[C@@H]4C[C@H]5C[C@]23C[C@]5(C)O4)cc1 yielded an MIC of 2 µg/mL (≈ 3.54 µM).
